# Activity calls are given as the source filed them.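 Rule for the calls, unless noted: active = a full or partial loss of lipid-probe fluorescence in the fish gall bladder, intestine or both, judged by eye; inactive = no fluorescence loss, or compound toxic to the fish.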
# Key:
# [1] = inhibitors of TNFa-induced NFkB p65 translocation, primary screen, imaging, HUVEC, MLSMR starter and 10KST1 sets (AID 438;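 active = inhibition above 20% together with a positive visual image hit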;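 note: compound added about 3h40 before a 20 min TNFalpha stimulation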;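 for inhibition: signal is the nuclear over cytoplasmic p65 intensity ratio per well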); conditions: HUVEC TNFa-induced p65 nuclear translocation; cell count: measured here: nuclei count (cytotoxicity indicator), at 2.08 µM; inhibition: at 2 µM, stronger effect = higher value, 0% TNFa-plus-vehicle, 100% no-TNFa wells
# [2] = inhibitors of E-selectin induction by TNFa, primary screen, imaging, HUVEC, immunofluorescence, MLSMR starter and 10KST1 sets (AID 487;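 active = visually confirmed hit in the image check and inhibition above 20%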;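 for inhibition: signal is fraction of cell area covered by stained E-selectin grains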;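 for nuclei count: 100% = median nuclei count of all wells on the same plate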); conditions: HUVEC TNFalpha-induced E-selectin immunofluorescence imaging, at 2 µM; inhibition: stronger effect = higher value; nuclei count: measured here: cell number, toxicity
# [3] = DUSP6 inhibitors restoring Erk phosphorylation by chemical complementation, primary imaging in DUSP6-transfected HeLa (AID 609;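 active = compounds giving at least 50% inhibition in the cell-based MKP-3 phosphatase rescue imaging test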;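 for inhibition: phospho-Erk level distribution per well compared with pooled transfected vehicle control wells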); conditions: HeLa MKP-3 transfected, phospho-Erk imaging KS statistic, at 10 µM, cells stimulated with TPA for 15 min
# [4] = target: Dual specificity protein phosphatase 6 (Homo sapiens) (UniProt Q16828); assay: as above; conditions: HeLa MKP-3 transfected, phospho-Erk imaging KS statistic; at 10 µM; stronger effect = higher value; cells stimulated with TPA for 15 min
# [5] = target: Voltage-gated potassium channel subunit beta-2 (Rattus norvegicus) (UniProt P62483); assay: KvBeta enzyme negative modulators, primary screen, biochemical, NADPH fluorescence (AID 622;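 active = fluorescence slope higher than the sample average by over 3 SD, cut at about -0.22 in these data, passing the limit was not always enough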;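 note: slope of raw intensity against log time taken from 70 to 1610 s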); conditions: recombinant KvBeta, 4-cyanobenzaldehyde reduction, at 10 µM, stronger effect = higher value
# [6] = target: Voltage-gated potassium channel subunit beta-2 (Rattus norvegicus) (UniProt P62483); assay: KvBeta positive modulators, primary screen, biochemical, NADPH fluorescence (AID 623;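 active = NADPH fluorescence slope more negative than the mean of all samples by about 3 SD, 99.7% confidence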;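 note: fluorescence intensity change per second fitted from 20 to 320 s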); conditions: Recombinant KvBeta, NADPH fluorescence decrease slope, 10 min; at 10 µM; stronger effect = lower value
# [7] = target: Muscarinic acetylcholine receptor M4 (Homo sapiens) (UniProt P08173); assay: compounds altering M4/GIRK thallium flux, either direction, primary screen, M4 allosteric agonist project, cell-based, HEK293 M4/GIRK, BTC-AM (AID 625;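 active = fluorescence slope after compound addition differing from the mean of all tested samples at 99.7% confidence, mostly higher but some lower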;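 note: thallium influx through GIRK channels coupled to M4 in HEK293 cells with BTC-AM dye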); conditions: at 10 µM, actives lie on both sides
# Procedure, shortened: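 Material: HEK293 cells with M4 receptor and GIRK channels; Times: cells overnight at 37 °C, BTC-AM loading 1 h, reads 2 min total; Technique: kinetic BTC-AM fluorescence sampled at 1 Hz, 10 s pre-addition baseline; Read-out basis: slope over 15–24 s of trace normalized to starting intensity; Controls: carbachol positive, DMSO negative.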
# [8] = inhibitors of larval lipid processing in zebrafish, primary screen, whole organism, PED6 fluorescence, gall bladder and intestine (AID 686); conditions: Zebrafish larvae PED6 lipid processing, fluorescence scoring; screened at 20 µM (by protocol);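 note: larvae 5 to 7 days old with five fish per well; signal comes from phospholipase A2 cleavage of quenched PED6 carried via bile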
# Procedure, shortened: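 Incubation: overnight exposure of larvae to compound plus PED6 / Test system: live zebrafish larvae aged 5-7 days, whole organism / Amount: 5 larvae per well / Read-out basis: visual per-well fluorescence inhibition score / Signal: visual fluorescence microscopy scoring of gall bladder, gut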
# [9] = inhibitors of Chlamydomonas gravitaxis, primary screen, whole organism, Chlamydomonas reinhardtii, WT vs cilia-less mutant, absorbance, 96-well (AID 463189;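 active = inhibition at or above 50% relative to wild type and mutant plate controls; inactive = inhibition below 50%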;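 note: 0% = wild type cc124 cells in DMSO and 100% = ciliumless bld1 mutant cells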); conditions: OD600 absorbance, 2 days, at 10 µM, stronger effect = higher value
# [10] = measured here: cell density z-score
# [11] = measured here: nuclear c-Myc green intensity z-score
# [12] = measured here: nuclear pErk red intensity z-score, stronger effect = higher value
# Voltage-gated potassium channel subunit beta-2 (Rattus norvegicus), sequence (P62483 whole entry, looked up): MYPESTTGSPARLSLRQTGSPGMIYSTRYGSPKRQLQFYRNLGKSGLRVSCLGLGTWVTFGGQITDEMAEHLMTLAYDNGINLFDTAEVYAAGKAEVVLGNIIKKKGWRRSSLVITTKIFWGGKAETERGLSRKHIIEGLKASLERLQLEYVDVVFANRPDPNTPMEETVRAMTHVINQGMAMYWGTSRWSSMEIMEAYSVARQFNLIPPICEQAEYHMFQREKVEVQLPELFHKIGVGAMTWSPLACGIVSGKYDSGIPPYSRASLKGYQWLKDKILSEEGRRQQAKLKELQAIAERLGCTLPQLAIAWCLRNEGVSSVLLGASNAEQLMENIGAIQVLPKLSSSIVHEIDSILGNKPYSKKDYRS
# Muscarinic acetylcholine receptor M4 (Homo sapiens), sequence (P08173 whole entry, looked up): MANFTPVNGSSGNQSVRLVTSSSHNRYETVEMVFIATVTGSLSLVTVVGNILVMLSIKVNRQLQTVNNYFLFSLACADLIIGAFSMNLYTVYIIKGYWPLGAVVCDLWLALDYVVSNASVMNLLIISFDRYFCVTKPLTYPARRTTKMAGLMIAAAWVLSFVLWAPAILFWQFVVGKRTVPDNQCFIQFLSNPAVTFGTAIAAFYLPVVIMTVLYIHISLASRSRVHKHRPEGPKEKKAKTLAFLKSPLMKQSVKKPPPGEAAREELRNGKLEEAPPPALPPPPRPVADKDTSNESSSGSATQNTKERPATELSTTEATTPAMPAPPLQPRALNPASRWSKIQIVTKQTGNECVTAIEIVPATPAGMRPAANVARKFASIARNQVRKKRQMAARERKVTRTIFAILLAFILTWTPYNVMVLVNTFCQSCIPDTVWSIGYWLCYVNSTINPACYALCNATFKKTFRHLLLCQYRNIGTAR
# Dual specificity protein phosphatase 6 (Homo sapiens), sequence (Q16828 whole entry, looked up): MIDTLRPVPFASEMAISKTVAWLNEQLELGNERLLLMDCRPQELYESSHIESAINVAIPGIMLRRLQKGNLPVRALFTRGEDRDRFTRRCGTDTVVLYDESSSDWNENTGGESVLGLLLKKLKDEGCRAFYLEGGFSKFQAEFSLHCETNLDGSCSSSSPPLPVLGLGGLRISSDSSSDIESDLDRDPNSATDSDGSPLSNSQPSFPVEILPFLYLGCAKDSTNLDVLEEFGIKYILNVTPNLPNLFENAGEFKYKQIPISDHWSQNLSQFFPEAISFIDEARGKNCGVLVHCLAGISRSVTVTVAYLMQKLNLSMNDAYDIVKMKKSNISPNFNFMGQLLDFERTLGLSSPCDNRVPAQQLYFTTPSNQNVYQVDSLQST
Structure (SMILES),cell count [1],inhibition [1],inhibition [2],nuclei count [2] [%],"z-score [3, 10]","z-score [3, 11]","z-score [3, 12]",inhibition [4],fluorescence slope [5],NADPH fluorescence slope [6],fluorescence slope [7],outcome [8],inhibition [9]
C[N+]1(CCNC(=O)/C=N/O)CCCCC1,468,-0.1% (inactive),-76.5% (inactive),147,-1.04,0.313,0.488,-0.624% (inactive),-0.42 (inactive),-2.5e-05 (inactive),0.00534 (inactive),inactive,13.4% (inactive)
CCN(CC)CCCN1C(=O)C(=O)/C(=C(/O)c2ccc3c(c2)CC(C)O3)C1c1cccnc1 (stereo unspecified),574,-10.8% (inactive),68% (inactive),83.2,-1.33,0.323,0.536,6.04% (inactive),-0.502 (inactive),-2.4e-05 (inactive),0.00627 (inactive),inactive,13.2% (inactive)
Cc1ccc(C(=O)NCCCNCCCNC(=O)c2ccc(C)nc2)cn1,393,-2.8% (inactive),-153% (inactive),151,0.349,-0.364,-0.725,3.56% (inactive),-0.471 (inactive),-8.7e-05 (inactive),0.00476 (inactive),inactive,0.875% (inactive)
Cc1ccc(OCC(O)CNS(=O)(=O)c2ccccc2C(=O)O)cc1 (stereo unspecified),625,-11.3% (inactive),-18.3% (inactive),152,0.248,0.991,-0.853,21.4% (inactive),-0.412 (inactive),-2.6e-05 (inactive),0.00639 (inactive),inactive,-7.23% (inactive)
C=CCOc1ccc(/C(O)=C2/C(=O)C(=O)N(CCCN3CCOCC3)C2c2ccc(OC)cc2)cc1 (stereo unspecified),409,-10.2% (inactive),-115% (inactive),131,0.861,-1.19,0.613,14% (inactive),-0.455 (inactive),-0.000145 (inactive),0.00475 (inactive),inactive,25.3% (inactive)
CCOc1ccc(N2C(=O)CC(N)C2=O)cc1 (stereo unspecified),726,11.3% (inactive),33.5% (inactive),123,-0.139,1.28,0.161,-13.3% (inactive),-0.462 (inactive),-5.8e-05 (inactive),0.00592 (inactive),inactive,19.4% (inactive)
CCOC(=O)c1[nH]c2ccccc2c1N=CN(CC)CC,684,0.2% (inactive),-230% (inactive),160,-0.555,0.832,0.765,1.9e-07% (inactive),-0.472 (inactive),-5.6e-05 (inactive),0.00609 (inactive),inactive,-14.4% (inactive)
CC1(C)Cc2c(C#N)c(SCC(=O)c3ccccc3)nc(N3CCOCC3)c2CS1,567,-9.1% (inactive),-119% (inactive),93.2,0.0433,-1.53,0.585,5.42% (inactive),-0.491 (inactive),1.6e-05 (inactive),0.00928 (inactive),inactive,34.2% (inactive)
O=C(CN1C2=NCCN2c2ccccc21)N1CCOCC1,629,11% (inactive),-7.9% (inactive),115,0.036,-0.429,-0.703,-7.67% (inactive),-0.447 (inactive),-4.9e-05 (inactive),0.00508 (inactive),inactive,-8.14% (inactive)
C=CCN(C)CCCNC(=O)/C=N/O,585,-6.9% (inactive),22.6% (inactive),87,1.68,-0.8,-0.822,31.4% (inactive),-0.504 (inactive),-8.8e-05 (inactive),0.00593 (inactive),inactive,-9.97% (inactive)
Cc1nn(CC(=O)N2CCOCC2)c(=O)c2ccccc12,584,-9.1% (inactive),-72.8% (inactive),135,1.52,-1.31,0.975,12.8% (inactive),-0.524 (inactive),-0.000146 (inactive),0.00441 (inactive),inactive,-9.34% (inactive)
Cn1c[n+](C)cc1/C=N/O,710,-2% (inactive),-108% (inactive),159,-0.468,0.134,-0.77,0.671% (inactive),-0.459 (inactive),-6.2e-05 (inactive),0.00537 (inactive),inactive,-4.46% (inactive)
Clc1ccccc1CN(Cc1ccccc1)c1ncnc2nc[nH]c12,523,7.2% (inactive),5.3% (inactive),93,-3.05,1.38,0.29,1.63% (inactive),-0.481 (inactive),-4.9e-05 (inactive),0.00447 (inactive),inactive,38.7% (inactive)
CCOC(=O)C1=C(C)N=C2SC(C)C(=O)N2C1c1ccc(C(=O)OC)cc1 (stereo unspecified),701,2.4% (inactive),-69.3% (inactive),146,-0.735,0.0686,1.13,15% (inactive),-0.428 (inactive),-2.7e-05 (inactive),0.00536 (inactive),inactive,-2.25% (inactive)
Oc1oc(-c2ccco2)nc1C=Nc1cccc(Cl)c1,562,5.6% (inactive),-19% (inactive),131,-0.184,-1.01,0.105,-12.6% (inactive),-0.449 (inactive),-0.000133 (inactive),0.00392 (inactive),inactive,-1.6% (inactive)
O=C(COc1ccc(F)cc1)OCCN1CCOCC1,565,-8.9% (inactive),-82.4% (inactive),135,-1.31,0.0144,2.07,-10.6% (inactive),-0.449 (inactive),-0.000116 (inactive),0.00404 (inactive),inactive,-2.61% (inactive)
COc1ccc(CNc2oc(COc3ccc(Cl)cc3)nc2C#N)cc1,484,5.8% (inactive),-33.3% (inactive),164,0.0253,0.364,0.0628,-5.62% (inactive),-0.474 (inactive),-3.7e-05 (inactive),0.00987 (inactive),inactive,2.55% (inactive)
COc1ccc(-n2ncc3c(N4CCC(C(N)=O)CC4)ncnc32)cc1,602,-18.6% (inactive),-114% (inactive),159,0.0865,1.24,-0.312,13.4% (inactive),-0.385 (inactive),-6.8e-05 (inactive),0.00675 (inactive),inactive,-0.327% (inactive)
CCN(CC)CCN1C(=O)C(=O)/C(=C(/O)c2c(C)[nH]c(C(=O)OC)c2C)C1c1cccc(OC)c1 (stereo unspecified),699,-1% (inactive),-150% (inactive),188,-0.637,-0.455,-0.673,13.2% (inactive),-0.445 (inactive),-7.9e-05 (inactive),0.0061 (inactive),inactive,16.5% (inactive)
COCc1n[nH]c(=S)n1-c1cccc2ccccc12,533,-1.3% (inactive),-25.8% (inactive),173,0.455,0.388,0.964,5.95% (inactive),-0.415 (inactive),-4.6e-05 (inactive),0.00527 (inactive),inactive,4.29% (inactive)
O=S(=O)(c1cccc(-c2csc(-c3ccccc3)n2)c1)N1CCOCC1,681,-6% (inactive),21.6% (inactive),172,-0.667,-0.235,-0.477,-2.29% (inactive),-0.452 (inactive),-5.8e-05 (inactive),0.00515 (inactive),inactive,25.2% (inactive)
Cc1cc(C(=O)O)c(CSc2ncn[nH]2)o1,652,-7.4% (inactive),-48.6% (inactive),174,-1.18,1.91,1.7,-5.81% (inactive),-0.455 (inactive),-0.000158 (inactive),0.0045 (inactive),inactive,-11% (inactive)
O=C(NCc1ccccc1)C1C(=O)N(Cc2ccccc2)C(=O)C1C1(O)CCCC1 (stereo unspecified),653,-2.4% (inactive),-17.9% (inactive),108,-0.94,0.675,0.754,-13.3% (inactive),-0.508 (inactive),-2.1e-05 (inactive),0.00572 (inactive),inactive,-5.5% (inactive)
O=C1C=C(O)CC(c2ccc(Cl)c(Cl)c2)C1 (stereo unspecified),606,4.8% (inactive),-56.5% (inactive),115,0.34,0.0724,0.952,14.7% (inactive),-0.41 (inactive),-4.9e-05 (inactive),0.00481 (inactive),inactive,-8.94% (inactive)
FC(F)(F)c1cccc(N2CCc3cn[nH]c32)c1,690,2.2% (inactive),-30.9% (inactive),178,0.755,0.954,0.248,15.9% (inactive),-0.48 (inactive),-6.5e-05 (inactive),0.00449 (inactive),inactive,-4.32% (inactive)
Cn1c(N2CCN(c3ccccn3)CC2)nc2c1c(=O)n(Cc1ccccc1Cl)c(=O)n2C,738,4.2% (inactive),-56.1% (inactive),177,-0.827,-0.0696,1.36,13.9% (inactive),-0.465 (inactive),-0.000144 (inactive),0.00667 (inactive),inactive,5.36% (inactive)
CC(Sc1ccc2ccccc2n1)C(=O)O (stereo unspecified),709,-5.5% (inactive),23% (inactive),185,0.12,0.234,-0.321,7.21% (inactive),-0.478 (inactive),-9e-05 (inactive),0.00615 (inactive),inactive,-8.1% (inactive)

# — PubChem BioAssay
